Experimental data published in ChEMBL document CHEMBL1158415, “Synthesis, antimicrobial activity and QSAR studies of new 2,3-disubstituted-3,3a,4,5,6,7-hexahydro-2H-indazoles” (Bioorg Med Chem Lett, 2009).

Tests used:
[1] = Octanol-water partition coefficient, log P of the compound; assay type: physicochemical
Aspergillus niger = experiment: Antifungal activity against Aspergillus niger after 7 days by tube dilution method; assay type: functional
How it was run: (§1)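 Tube dilution in Sabouraud dextrose broth, done in duplicate. DMSO test solution (10 µg/mL) is serially diluted to give 5, 2.5, 1.25, 0.625 and 0.312 µg/mL. Each tube gets 0.1 mL of spore/microbial suspension in saline, then is incubated at 25 °C for 7 d. MIC is read visually as the lowest concentration without turbidity, refined with intermediate concentrations. Fluconazole is the reference.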

Candida albicans = experiment: Antifungal activity against Candida albicans after 48 hrs by tube dilution method; assay type: functional
How it was run: as §1, with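 “5 down to” for “5, 2.5, 1.25, 0.625 and”, “yeast” for “spore/microbial”, “37” for “25”, “48 h.” for “7 d.”, “is” for “is read visually as”, “preventing” for “without”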

Staphylococcus aureus = experiment: Antibacterial activity against Staphylococcus aureus after 24 hrs by tube dilution method; assay type: functional
How it was run: (§2)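 Tube dilution in double strength nutrient broth-IP, done in duplicate. Test solution in DMSO (10 µg/mL) is serially diluted twofold into medium to give 5, 2.5, 1.25, 0.625 and 0.312 µg/mL. Each tube gets 0.1 mL of microbial suspension in saline, then is incubated at 37 °C for 24 h. MIC is the lowest concentration with no visible turbidity, refined by testing intermediate concentrations. Ciprofloxacin is the reference.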

Bacillus subtilis = experiment: Antibacterial activity against Bacillus subtilis after 24 hrs by tube dilution method; assay type: functional; how it was run: as §2
Escherichia coli = experiment: Antibacterial activity against Escherichia coli after 24 hrs by tube dilution method; assay type: functional; how it was run: as §2
Pseudomonas aeruginosa = experiment: Antibacterial activity against Pseudomonas aeruginosa after 24 hrs by tube dilution method; assay type: functional; how it was run: as §2

Compound: COc1ccc(C2NN=C3CCCCC32)cc1 (stereo not drawn)
- logP [1]: 3.6
- -logMIC (Aspergillus niger): 2.19
- -logMIC (Candida albicans): 2.19
- -logMIC (Staphylococcus aureus): 2.01
- -logMIC (Bacillus subtilis): 2.01
- -logMIC (Escherichia coli): 2.06
- -logMIC (Pseudomonas aeruginosa): 2.19

Compound: O=S(=O)(c1ccccc1)N1N=C2CCCCC2C1c1ccc(Cl)cc1 (stereo not drawn)
- logP [1]: 5.4
- -logMIC (Aspergillus niger): 2.62
- -logMIC (Candida albicans): 2.62
- -logMIC (Staphylococcus aureus): 2.57
- -logMIC (Bacillus subtilis): 2.62
- -logMIC (Escherichia coli): 2.57
- -logMIC (Pseudomonas aeruginosa): 2.67

Compound: Cc1ccc(S(=O)(=O)N2N=C3CCCCC3C2c2ccc(F)cc2)cc1 (stereo not drawn)
- logP [1]: 5.4
- -logMIC (Aspergillus niger): 2.67
- -logMIC (Candida albicans): 2.57
- -logMIC (Staphylococcus aureus): 2.47
- -logMIC (Bacillus subtilis): 2.62
- -logMIC (Escherichia coli): 2.62
- -logMIC (Pseudomonas aeruginosa): 2.67

Compound: COc1ccc(C2C3CCCCC3=NN2S(=O)(=O)c2ccc(Cl)cc2)cc1 (stereo not drawn)
- logP [1]: 4.3
- -logMIC (Aspergillus niger): 2.65
- -logMIC (Candida albicans): 2.61
- -logMIC (Staphylococcus aureus): 2.61
- -logMIC (Bacillus subtilis): 2.65
- -logMIC (Escherichia coli): 2.65
- -logMIC (Pseudomonas aeruginosa): 2.7

Compound: COc1ccc(C2C3CCCCC3=NN2S(C)(=O)=O)cc1 (stereo not drawn)
- logP [1]: 2.9
- -logMIC (Aspergillus niger): 2.53
- -logMIC (Candida albicans): 2.59
- -logMIC (Staphylococcus aureus): 2.31
- -logMIC (Bacillus subtilis): 2.53
- -logMIC (Escherichia coli): 2.39
- -logMIC (Pseudomonas aeruginosa): 2.49

Compound: O=C(O)c1cn(C2CC2)c2cc(N3CCNCC3)c(F)cc2c1=O [CIPROFLOXACIN]
- -logMIC (Staphylococcus aureus): 2.03
- -logMIC (Bacillus subtilis): 2.33
- -logMIC (Escherichia coli): 2.03
- -logMIC (Pseudomonas aeruginosa): 2.62

Compound: O=S(=O)(c1ccc(Cl)cc1)N1N=C2CCCCC2C1c1ccc(Cl)cc1 (stereo not drawn)
- logP [1]: 5.9
- -logMIC (Aspergillus niger): 2.71
- -logMIC (Candida albicans): 2.77
- -logMIC (Staphylococcus aureus): 2.61
- -logMIC (Bacillus subtilis): 2.71
- -logMIC (Escherichia coli): 2.66
- -logMIC (Pseudomonas aeruginosa): 2.77

Compound: COc1ccc(C2C3CCCCC3=NN2S(=O)(=O)c2ccc(C)cc2)cc1 (stereo not drawn)
- logP [1]: 5.1
- -logMIC (Aspergillus niger): 2.68
- -logMIC (Candida albicans): 2.63
- -logMIC (Staphylococcus aureus): 2.49
- -logMIC (Bacillus subtilis): 2.63
- -logMIC (Escherichia coli): 2.58
- -logMIC (Pseudomonas aeruginosa): 2.58

Compound: COc1ccc(C2C3CCCCC3=NN2S(=O)(=O)c2cccc3ccccc23)cc1 (stereo not drawn)
- logP [1]: 5.6
- -logMIC (Aspergillus niger): 2.62
- -logMIC (Candida albicans): 2.62
- -logMIC (Staphylococcus aureus): 2.53
- -logMIC (Bacillus subtilis): 2.62
- -logMIC (Escherichia coli): 2.62
- -logMIC (Pseudomonas aeruginosa): 2.67

Compound: Cc1ccc(S(=O)(=O)N2N=C3CCCCC3C2c2ccc(Cl)cc2)cc1 (stereo not drawn)
- logP [1]: 5.8
- -logMIC (Aspergillus niger): 2.64
- -logMIC (Candida albicans): 2.59
- -logMIC (Staphylococcus aureus): 2.49
- -logMIC (Bacillus subtilis): 2.64
- -logMIC (Escherichia coli): 2.59
- -logMIC (Pseudomonas aeruginosa): 2.64

Compound: COc1ccc(C2C3CCCCC3=NN2S(=O)(=O)c2ccc([N+](=O)[O-])cc2)cc1 (stereo not drawn)
- logP [1]: 4.5
- -logMIC (Aspergillus niger): 2.66
- -logMIC (Candida albicans): 2.77
- -logMIC (Staphylococcus aureus): 2.66
- -logMIC (Bacillus subtilis): 2.62
- -logMIC (Escherichia coli): 2.66
- -logMIC (Pseudomonas aeruginosa): 2.72

Compound: CS(=O)(=O)N1N=C2CCCCC2C1c1ccc(F)cc1 (stereo not drawn)
- logP [1]: 3.3
- -logMIC (Aspergillus niger): 2.57
- -logMIC (Candida albicans): 2.47
- -logMIC (Staphylococcus aureus): 2.37
- -logMIC (Bacillus subtilis): 2.57
- -logMIC (Escherichia coli): 2.47
- -logMIC (Pseudomonas aeruginosa): 2.52

Compound: CS(=O)(=O)N1N=C2CCCCC2C1c1ccc(Cl)cc1 (stereo not drawn)
- logP [1]: 3.7
- -logMIC (Aspergillus niger): 2.5
- -logMIC (Candida albicans): 2.59
- -logMIC (Staphylococcus aureus): 2.4
- -logMIC (Bacillus subtilis): 2.54
- -logMIC (Escherichia coli): 2.4
- -logMIC (Pseudomonas aeruginosa): 2.5

Compound: Fc1ccc(C2NN=C3CCCCC32)cc1 (stereo not drawn)
- logP [1]: 4
- -logMIC (Aspergillus niger): 2.24
- -logMIC (Candida albicans): 2.16
- -logMIC (Staphylococcus aureus): 2.04
- -logMIC (Bacillus subtilis): 2.24
- -logMIC (Escherichia coli): 2.24
- -logMIC (Pseudomonas aeruginosa): 2.24

Compound: O=S(=O)(c1cccc2ccccc12)N1N=C2CCCCC2C1c1ccc(F)cc1 (stereo not drawn)
- logP [1]: 6
- -logMIC (Aspergillus niger): 2.66
- -logMIC (Candida albicans): 2.61
- -logMIC (Staphylococcus aureus): 2.61
- -logMIC (Bacillus subtilis): 2.66
- -logMIC (Escherichia coli): 2.71
- -logMIC (Pseudomonas aeruginosa): 2.77

Compound: O=S(=O)(c1ccc(Cl)cc1)N1N=C2CCCCC2C1c1ccc(F)cc1 (stereo not drawn)
- logP [1]: 5.1
- -logMIC (Aspergillus niger): 2.64
- -logMIC (Candida albicans): 2.59
- -logMIC (Staphylococcus aureus): 2.64
- -logMIC (Bacillus subtilis): 2.69
- -logMIC (Escherichia coli): 2.75
- -logMIC (Pseudomonas aeruginosa): 2.79

Compound: O=[N+]([O-])c1ccc(S(=O)(=O)N2N=C3CCCCC3C2c2ccc(F)cc2)cc1 (stereo not drawn)
- logP [1]: 4.9
- -logMIC (Aspergillus niger): 2.76
- -logMIC (Candida albicans): 2.65
- -logMIC (Staphylococcus aureus): 2.7
- -logMIC (Bacillus subtilis): 2.76
- -logMIC (Escherichia coli): 2.76
- -logMIC (Pseudomonas aeruginosa): 2.81

Compound: O=S(=O)(c1cccc2ccccc12)N1N=C2CCCCC2C1c1ccc(Cl)cc1 (stereo not drawn)
- logP [1]: 6.4
- -logMIC (Aspergillus niger): 2.67
- -logMIC (Candida albicans): 2.73
- -logMIC (Staphylococcus aureus): 2.53
- -logMIC (Bacillus subtilis): 2.67
- -logMIC (Escherichia coli): 2.63
- -logMIC (Pseudomonas aeruginosa): 2.67

Compound: COc1ccc(C2C3CCCCC3=NN2S(=O)(=O)c2ccccc2)cc1 (stereo not drawn)
- logP [1]: 4.6
- -logMIC (Aspergillus niger): 2.57
- -logMIC (Candida albicans): 2.61
- -logMIC (Staphylococcus aureus): 2.57
- -logMIC (Bacillus subtilis): 2.47
- -logMIC (Escherichia coli): 2.57
- -logMIC (Pseudomonas aeruginosa): 2.61

Compound: Clc1ccc(C2NN=C3CCCCC32)cc1 (stereo not drawn)
- logP [1]: 4.4
- -logMIC (Aspergillus niger): 2.27
- -logMIC (Candida albicans): 2.27
- -logMIC (Staphylococcus aureus): 2.07
- -logMIC (Bacillus subtilis): 2.07
- -logMIC (Escherichia coli): 2.19
- -logMIC (Pseudomonas aeruginosa): 2.19

Compound: O=[N+]([O-])c1ccc(S(=O)(=O)N2N=C3CCCCC3C2c2ccc(Cl)cc2)cc1 (stereo not drawn)
- logP [1]: 5.3
- -logMIC (Aspergillus niger): 2.82
- -logMIC (Candida albicans): 2.82
- -logMIC (Staphylococcus aureus): 2.67
- -logMIC (Bacillus subtilis): 2.72
- -logMIC (Escherichia coli): 2.67
- -logMIC (Pseudomonas aeruginosa): 2.78

Compound: O=S(=O)(c1ccccc1)N1N=C2CCCCC2C1c1ccc(F)cc1 (stereo not drawn)
- logP [1]: 5
- -logMIC (Aspergillus niger): 2.55
- -logMIC (Candida albicans): 2.6
- -logMIC (Staphylococcus aureus): 2.55
- -logMIC (Bacillus subtilis): 2.65
- -logMIC (Escherichia coli): 2.65
- -logMIC (Pseudomonas aeruginosa): 2.71

Compound: OC(Cn1cncn1)(Cn1cncn1)c1ccc(F)cc1F [FLUCONAZOLE]
- -logMIC (Aspergillus niger): 3.16
- -logMIC (Candida albicans): 3.16
